Results: ChEMBL document CHEMBL4689842, “EUbOPEN Chemogenomics Library wave 1” (2021)

Test system: HEK-293T
Assay: Multiplex assay against HEK293T;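 for Population Tubulin-Different-Phenotype (%): share of the cells with healthy nuclei that show this phenotype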
Type: toxicity, cell-based
Conditions: human
Summary of the method: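 Compound was added to live cells that had been stained at seeding with Hoechst33342, BioTracker Green Microtubule Cytoskeleton Dye, MitoTracker Red and Annexin V Alexa Fluor 680, and imaging followed on a CQ1 microscope at 37°C and 5% CO2. CellPathfinder machine-learning gating divided cells into Hoechst high-intensity objects or normal cells, normal cells into healthy, pyknosed or fragmented nuclei, and pyknosed cells into mitotic or apoptotic. Tubulin, mitochondrial-mass and membrane-permeability phenotypes are per cents of healthy-nucleus cells.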

[1] = 12 h, 1 µM, compound concentration 1 uM, replicate 1
[2] = 12 h, 1 µM, compound concentration 1 uM, replicate 2
[3] = 12 h, 10 µM, compound concentration 10 uM, replicate 1
[4] = 12 h, 10 µM, compound concentration 10 uM, replicate 2
[5] = 24 h, 1 µM, compound concentration 1 uM, replicate 1
[6] = 24 h, 1 µM, compound concentration 1 uM, replicate 2
[7] = 24 h, 10 µM, compound concentration 10 uM, replicate 1
[8] = 24 h, 10 µM, compound concentration 10 uM, replicate 2
[9] = 48 h, 1 µM, compound concentration 1 uM, replicate 1
[10] = 48 h, 1 µM, compound concentration 1 uM, replicate 2
[11] = 48 h, 10 µM, compound concentration 10 uM, replicate 1
[12] = 48 h, 10 µM, compound concentration 10 uM, replicate 2

SMILES: Cl.Oc1ccc2c3c1O[C@H]1c4[nH]c5c(c4C[C@@]4(O)[C@@H](C2)N(CC2CC2)CC[C@]314)C[C@@]1(O)[C@H]2Cc3ccc(O)c4c3[C@@]1(CCN2CC1CC1)[C@H]5O4
- Population Apoptotic (%) [1]: 47%
- Population Fragmented Nuclei (%) [1]: 8%
- Population Healthy Nuclei (%) [1]: 45%
- Population Hoechst High Intensity Objects (%) [1]: 13%
- Population Membrane Permeable-Phenotype (%) [1]: 0%
- Population Mitochondria Different-Phenotype (%) [1]: 74%
- Population Mitotic Cells (%) [1]: 52%
- Population Normal (%) [1]: 86%
- Population Pyknosed Nuclei (%) [1]: 45%
- Population Tubulin-Different-Phenotype (%) [1]: 46%
- Total Cell Count [1]: 294
- Population Apoptotic (%) [2]: 10%
- Population Fragmented Nuclei (%) [2]: 4%
- Population Healthy Nuclei (%) [2]: 38%
- Population Hoechst High Intensity Objects (%) [2]: 5%
- Population Membrane Permeable-Phenotype (%) [2]: 8%
- Population Mitochondria Different-Phenotype (%) [2]: 10%
- Population Mitotic Cells (%) [2]: 89%
- Population Normal (%) [2]: 94%
- Population Pyknosed Nuclei (%) [2]: 56%
- Population Tubulin-Different-Phenotype (%) [2]: 12%
- Total Cell Count [2]: 128
- Population Apoptotic (%) [3]: 40%
- Population Fragmented Nuclei (%) [3]: 7%
- Population Healthy Nuclei (%) [3]: 49%
- Population Hoechst High Intensity Objects (%) [3]: 12%
- Population Membrane Permeable-Phenotype (%) [3]: 3%
- Population Mitochondria Different-Phenotype (%) [3]: 79%
- Population Mitotic Cells (%) [3]: 59%
- Population Normal (%) [3]: 87%
- Population Pyknosed Nuclei (%) [3]: 43%
- Population Tubulin-Different-Phenotype (%) [3]: 33%
- Total Cell Count [3]: 253
- Population Apoptotic (%) [4]: 7%
- Population Fragmented Nuclei (%) [4]: 5%
- Population Healthy Nuclei (%) [4]: 45%
- Population Hoechst High Intensity Objects (%) [4]: 2%
- Population Membrane Permeable-Phenotype (%) [4]: 6%
- Population Mitochondria Different-Phenotype (%) [4]: 27%
- Population Mitotic Cells (%) [4]: 92%
- Population Normal (%) [4]: 97%
- Population Pyknosed Nuclei (%) [4]: 48%
- Population Tubulin-Different-Phenotype (%) [4]: 22%
- Total Cell Count [4]: 294
- Population Apoptotic (%) [5]: 43%
- Population Fragmented Nuclei (%) [5]: 11%
- Population Healthy Nuclei (%) [5]: 38%
- Population Hoechst High Intensity Objects (%) [5]: 12%
- Population Membrane Permeable-Phenotype (%) [5]: 0%
- Population Mitochondria Different-Phenotype (%) [5]: 61%
- Population Mitotic Cells (%) [5]: 56%
- Population Normal (%) [5]: 87%
- Population Pyknosed Nuclei (%) [5]: 50%
- Population Tubulin-Different-Phenotype (%) [5]: 37%
- Total Cell Count [5]: 307
- Population Apoptotic (%) [6]: 6%
- Population Fragmented Nuclei (%) [6]: 7%
- Population Healthy Nuclei (%) [6]: 53%
- Population Hoechst High Intensity Objects (%) [6]: 4%
- Population Membrane Permeable-Phenotype (%) [6]: 8%
- Population Mitochondria Different-Phenotype (%) [6]: 13%
- Population Mitotic Cells (%) [6]: 93%
- Population Normal (%) [6]: 95%
- Population Pyknosed Nuclei (%) [6]: 39%
- Population Tubulin-Different-Phenotype (%) [6]: 26%
- Total Cell Count [6]: 164
- Population Apoptotic (%) [7]: 35%
- Population Fragmented Nuclei (%) [7]: 9%
- Population Healthy Nuclei (%) [7]: 58%
- Population Hoechst High Intensity Objects (%) [7]: 7%
- Population Membrane Permeable-Phenotype (%) [7]: 0%
- Population Mitochondria Different-Phenotype (%) [7]: 54%
- Population Mitotic Cells (%) [7]: 64%
- Population Normal (%) [7]: 92%
- Population Pyknosed Nuclei (%) [7]: 32%
- Population Tubulin-Different-Phenotype (%) [7]: 30%
- Total Cell Count [7]: 308
- Population Apoptotic (%) [8]: 11%
- Population Fragmented Nuclei (%) [8]: 4%
- Population Healthy Nuclei (%) [8]: 73%
- Population Hoechst High Intensity Objects (%) [8]: 3%
- Population Membrane Permeable-Phenotype (%) [8]: 4%
- Population Mitochondria Different-Phenotype (%) [8]: 17%
- Population Mitotic Cells (%) [8]: 88%
- Population Normal (%) [8]: 96%
- Population Pyknosed Nuclei (%) [8]: 22%
- Population Tubulin-Different-Phenotype (%) [8]: 23%
- Total Cell Count [8]: 399
- Population Apoptotic (%) [9]: 43%
- Population Fragmented Nuclei (%) [9]: 15%
- Population Healthy Nuclei (%) [9]: 44%
- Population Hoechst High Intensity Objects (%) [9]: 12%
- Population Membrane Permeable-Phenotype (%) [9]: 2%
- Population Mitochondria Different-Phenotype (%) [9]: 29%
- Population Mitotic Cells (%) [9]: 56%
- Population Normal (%) [9]: 87%
- Population Pyknosed Nuclei (%) [9]: 39%
- Population Tubulin-Different-Phenotype (%) [9]: 31%
- Total Cell Count [9]: 368
- Population Apoptotic (%) [10]: 10%
- Population Fragmented Nuclei (%) [10]: 6%
- Population Healthy Nuclei (%) [10]: 77%
- Population Hoechst High Intensity Objects (%) [10]: 3%
- Population Membrane Permeable-Phenotype (%) [10]: 10%
- Population Mitochondria Different-Phenotype (%) [10]: 7%
- Population Mitotic Cells (%) [10]: 89%
- Population Normal (%) [10]: 96%
- Population Pyknosed Nuclei (%) [10]: 15%
- Population Tubulin-Different-Phenotype (%) [10]: 23%
- Total Cell Count [10]: 260
- Population Apoptotic (%) [11]: 29%
- Population Fragmented Nuclei (%) [11]: 10%
- Population Healthy Nuclei (%) [11]: 69%
- Population Hoechst High Intensity Objects (%) [11]: 9%
- Population Membrane Permeable-Phenotype (%) [11]: 2%
- Population Mitochondria Different-Phenotype (%) [11]: 23%
- Population Mitotic Cells (%) [11]: 70%
- Population Normal (%) [11]: 90%
- Population Pyknosed Nuclei (%) [11]: 19%
- Population Tubulin-Different-Phenotype (%) [11]: 21%
- Total Cell Count [11]: 462
- Population Apoptotic (%) [12]: 14%
- Population Fragmented Nuclei (%) [12]: 5%
- Population Healthy Nuclei (%) [12]: 83%
- Population Hoechst High Intensity Objects (%) [12]: 2%
- Population Membrane Permeable-Phenotype (%) [12]: 3%
- Population Mitochondria Different-Phenotype (%) [12]: 5%
- Population Mitotic Cells (%) [12]: 85%
- Population Normal (%) [12]: 97%
- Population Pyknosed Nuclei (%) [12]: 10%
- Population Tubulin-Different-Phenotype (%) [12]: 16%
- Total Cell Count [12]: 731
